From paper PMC5161045 (Journal of Antimicrobial Chemotherapy, 2016)
≈ marks a conversion by molar mass, not a printed value. Ends that are not written are not given here.

Columns and labels:
[1] = tested on: S. aureus DA30559 (cycled with WGH); experiment: MIC of antibiotics by Etest; format: cell-based; conditions: Staphylococcus aureus
Outline: (§1)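 Strains were grown overnight with shaking at 37°C in Mueller–Hinton II broth and diluted to ∼10⁸ cfu/mL in the same broth. They were swabbed onto Mueller–Hinton II agar, an antibiotic Etest strip was applied, and plates were incubated at 37°C for 18–20 h. MIC is the lowest concentration with no visible growth, taken as the consensus of ≥2 independent determinations. Increases over WT were graded 2–5-fold or >5-fold, and EUCAST v5.0 breakpoints were used.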

[2] = tested on: S. aureus DA37296 (cycled with PR-39); experiment: MIC of antibiotics by Etest; format: cell-based; conditions: Staphylococcus aureus
Outline: as §1

[3] = tested on: S. aureus DA30557 (cycled with WGH); experiment: MIC of antibiotics by Etest; format: cell-based, Staphylococcus aureus; conditions: for MIC: Staphylococcus aureus
Outline: as §1

[4] = tested on: S. aureus DA36424 (cycled with LL-37 and WGH); experiment: MIC of antibiotics by Etest; format: cell-based; conditions: Staphylococcus aureus
Outline: as §1

[5] = tested on: S. aureus DA29677 (cycled with LL-37); experiment: MIC of antibiotics by Etest; format: cell-based; conditions: Staphylococcus aureus
Outline: as §1

[6] = tested on: S. aureus DA29680 (cycled with LL-37); experiment: MIC of antibiotics by Etest; format: cell-based; conditions: Staphylococcus aureus
Outline: as §1

[7] = tested on: S. aureus DA35920 (cycled with PR-39); experiment: MIC of antibiotics by Etest; format: cell-based; conditions: Staphylococcus aureus
Outline: as §1

S. aureus DA29677 = experiment: Bacterial cell survival assay with human defensins; format: cell-based, Staphylococcus aureus; conditions: strain DA29677, NaPB pH 7.4, exponential phase cells, 37°C, 2 h
Outline: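 Exponential-phase cells: overnight TSB culture diluted 1:100 in pre-warmed TSB, shaken 2 h at 37°C, washed once and resuspended in 10 mM sodium phosphate pH 7.4. Diluted to 0.69−4.7 × 10⁴ cfu/mL and exposed to hBD3 at 1 μM or other β-defensins at 10 μM, shaking in a sealed humidified container at 37°C for 2 h. Cells were plated on TSA for cfu. % survival = cfu with peptide/cfu without peptide × 100. Detection limit 1% survival. Mean ± SEM of ≥3 independent determinations.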

S. aureus DA28823 (WT) = experiment: MIC of antibiotics by Etest; format: cell-based; conditions: Staphylococcus aureus
Outline: as §1

[8] = tested on: S. aureus DA30560 (cycled with no peptide); experiment: MIC of antibiotics by Etest; format: cell-based; conditions: Staphylococcus aureus
Outline: as §1

[9] = tested on: seven AMP-resistant S. aureus mutants; experiment: MIC of antibiotics by Etest, summary over mutants; format: cell-based, Staphylococcus aureus; conditions: Mueller–Hinton medium; for number of AMP-resistant mutants with reduced/diminished susceptibility: of seven mutants
Outline: as §1

S. aureus DA36424 = experiment: Bacterial cell survival assay with human defensins; format: cell-based, Staphylococcus aureus; conditions: strain DA36424; 10 μM peptide, NaPB pH 7.4, exponential phase cells, 37°C, 2 h
Solubility limit in MIEM = format: physicochemical; conditions: in MIEM (mammalian ionic environment medium, without NaCl, pH 7.4)

MIC [1] | MIC [2] | MIC [3] | MIC [4] | MIC [5] | MIC [6] | MIC [7] | solubility limit (Solubility limit in MIEM) | Molecule | resistance to human β-defensin, relative to WT (in words) (S. aureus DA29677; 10 μM peptide) | MIC (S. aureus DA28823 (WT)) | MIC [8] | susceptibility of all seven AMP-resistant mutants relative to WT (in words) [9] | increase in MIC ([3]; strain DA30557 (passaged with WGH), relative to WT, Etest) | number of AMP-resistant mutants with reduced/diminished susceptibility [9] | bacterial survival after defensin exposure, relative to WT (in words) (S. aureus DA36424) | resistance to human β-defensin, relative to WT (in words) (S. aureus DA29677; 1 μM peptide)
0.125 µg/mL | 0.125 µg/mL | 0.094 µg/mL | 0.25 µg/mL | 0.125 µg/mL | 0.094 µg/mL | 0.094 µg/mL |  | C[C@H]1c2cccc(O)c2C(=O)C2=C(O)[C@]3(O)C(=O)C(C(N)=O)=C(O)[C@@H](N(C)C)[C@@H]3[C@@H](O)[C@@H]21 [DOX, doxycycline] |  |  |  |  |  |  |  | 
 |  |  |  |  |  |  |  | DHYNCVSSGGQCLYSACPIFTKIQGTCYRGKAKCCK (also: bicyclic or more (positions not given here)) [hBD1] | increased resistance |  |  |  |  |  |  | 
1 µg/mL | 2 µg/mL | 2 µg/mL | 2 µg/mL | 1.5 µg/mL | 1.5 µg/mL | 1 µg/mL |  | CC(=O)NC[C@H]1CN(c2ccc(N3CCOCC3)c(F)c2)C(=O)O1 [LZD, linezolid] |  | 2 µg/mL | 2 µg/mL |  |  |  |  | 
4 µg/mL | 6 µg/mL | 4 µg/mL | 4 µg/mL | 6 µg/mL | 4 µg/mL | 3 µg/mL |  | O=C(N[C@H](CO)[C@H](O)c1ccc([N+](=O)[O-])cc1)C(Cl)Cl [CHL, chloramphenicol] |  | 4 µg/mL | 4 µg/mL |  |  |  |  | 
 |  |  |  |  |  |  |  | AFTCHCRRSCYSTEYSYGTCTVMGINHRFCCL (bicyclic or more) [HNP6] |  |  |  |  |  |  | significantly reduced survival | 
 |  |  |  |  |  |  |  | GIINTLQKYYCRVRGGRCAVLSCLPKEEQIGKCSTRGRKCCRRKK (also: bicyclic or more (positions not given here)) [hBD3] |  |  |  |  |  |  |  | increased resistance
0.064 µg/mL | 0.125 µg/mL | 0.064 µg/mL | 0.125 µg/mL | 0.047 µg/mL | 0.094 µg/mL | 0.094 µg/mL |  | CCC[C@@H]1C[C@@H](C(=O)N[C@@H]([C@H]2O[C@H](SC)[C@H](O)[C@@H](O)[C@H]2O)[C@H](C)Cl)N(C)C1 [CLI, clindamycin] |  | 0.094 µg/mL | 0.094 µg/mL |  |  |  |  | 
 |  |  |  |  |  |  | ~550 µg/mL (≈ 122 µM) | CC[C@H](C)[C@H](NC(=O)[C@H](CCCCN)NC(=O)[C@H](CCC(=O)O)NC(=O)[C@H](CCCCN)NC(=O)[C@H](CO)NC(=O)[C@H](CCCCN)NC(=O)[C@H](CCCNC(=N)N)NC(=O)[C@H](Cc1ccccc1)NC(=O)[C@H](Cc1ccccc1)NC(=O)[C@H](CC(=O)O)NC(=O)CNC(=O)[C@H](CC(C)C)NC(=O)[C@@H](N)CC(C)C)C(=O)NCC(=O)N[C@@H](CCCCN)C(=O)N[C@@H](CCC(=O)O)C(=O)N[C@@H](Cc1ccccc1)C(=O)N[C@@H](CCCCN)C(=O)N[C@@H](CCCNC(=N)N)C(=O)N[C@H](C(=O)N[C@H](C(=O)N[C@@H](CCC(N)=O)C(=O)N[C@@H](CCCNC(=N)N)C(=O)N[C@H](C(=O)N[C@@H](CCCCN)C(=O)N[C@@H](CC(=O)O)C(=O)N[C@@H](Cc1ccccc1)C(=O)N[C@@H](CC(C)C)C(=O)N[C@@H](CCCNC(=N)N)C(=O)N[C@@H](CC(N)=O)C(=O)N[C@@H](CC(C)C)C(=O)N[C@H](C(=O)N1CCC[C@H]1C(=O)N[C@@H](CCCNC(=N)N)C(=O)N[C@H](C(=O)N[C@@H](CCC(=O)O)C(=O)N[C@@H](CO)C(=O)O)[C@@H](C)O)C(C)C)[C@@H](C)CC)C(C)C)[C@@H](C)CC [LL-37] |  |  |  |  |  |  |  | 
 |  |  |  |  |  |  |  | GIGDPVTCLKSGAICHPVFCPRRYKQIGTCGLPGTKCCKKP (also: bicyclic or more (positions not given here)) [hBD2] | increased resistance |  |  |  |  |  |  | 
0.016 µg/mL | 0.008 µg/mL | 0.012 µg/mL | 0.012 µg/mL | 0.008 µg/mL | 0.012 µg/mL | 0.016 µg/mL |  | CO[C@H]1/C=C/O[C@@]2(C)Oc3c(C)c(O)c4c(O)c(c(/C=N/N5CCN(C)CC5)c(O)c4c3C2=O)NC(=O)/C(C)=C\C=C\[C@H](C)[C@H](O)[C@@H](C)[C@@H](O)[C@@H](C)[C@H](OC(C)=O)[C@@H]1C [RIF, rifampicin] |  | 0.012 µg/mL | 0.012 µg/mL |  |  |  |  | 
 |  |  |  |  |  |  |  | teicoplanin [TEC] |  |  |  | diminished susceptibility |  |  |  | 
 |  |  |  |  |  |  |  | polymyxin B [PMB] |  |  |  |  |  | three of seven |  | 
0.38 µg/mL | 0.25 µg/mL | 0.38 µg/mL | 0.38 µg/mL | 0.19 µg/mL | 0.25 µg/mL | 0.19 µg/mL |  | CCO/N=C(\C(=O)N[C@@H]1C(=O)N2C(C(=O)[O-])=C(Sc3nc(-c4cc[n+](C)cc4)cs3)CS[C@H]12)c1nsc(N)n1 [CFT, ceftaroline] |  | 0.25 µg/mL | 0.25 µg/mL |  |  |  |  | 

Molecule | MIC [1] | MIC [2] | MIC [3] | MIC [4] | MIC [5] | MIC [6] | MIC [7] | solubility limit (Solubility limit in MIEM) | resistance to human β-defensin, relative to WT (in words) (S. aureus DA29677; 10 μM peptide) | MIC (S. aureus DA28823 (WT)) | MIC [8] | susceptibility of all seven AMP-resistant mutants relative to WT (in words) [9] | increase in MIC ([3]; strain DA30557 (passaged with WGH), relative to WT, Etest) | number of AMP-resistant mutants with reduced/diminished susceptibility [9] | bacterial survival after defensin exposure, relative to WT (in words) (S. aureus DA36424) | resistance to human β-defensin, relative to WT (in words) (S. aureus DA29677; 1 μM peptide)
CN[C@H](CC(C)C)C(=O)N[C@H]1C(=O)N[C@@H](CC(N)=O)C(=O)N[C@H]2C(=O)N[C@H]3C(=O)N[C@H](C(=O)N[C@H](C(=O)O)c4cc(O)cc(O)c4-c4cc3ccc4O)[C@H](O)c3ccc(c(Cl)c3)Oc3cc2cc(c3O[C@@H]2O[C@H](CO)[C@@H](O)[C@H](O)[C@H]2O[C@H]2C[C@](C)(N)[C@H](O)[C@H](C)O2)Oc2ccc(cc2Cl)[C@H]1O [VAN, vancomycin] | 1.5 µg/mL | 2 µg/mL | 2 µg/mL | 2 µg/mL | 2 µg/mL | 2 µg/mL | 2 µg/mL |  |  | 1.5 µg/mL | 1.5 µg/mL | little to no change in susceptibility |  |  |  | 
CNC(C)C1CCC(N)C(OC2C(N)CC(N)C(OC3OCC(C)(O)C(NC)C3O)C2O)O1 (centres unmarked) [GEN, gentamicin] | 0.38 µg/mL | 0.5 µg/mL | 1 µg/mL | 0.19 µg/mL | 0.094 µg/mL | 0.094 µg/mL | 0.25 µg/mL |  |  | 0.125 µg/mL | 0.125 µg/mL |  | 8 fold | Four of seven |  | 
CC[C@H]1OC(=O)[C@H](C)[C@@H](O[C@H]2C[C@@](C)(OC)[C@@H](O)[C@H](C)O2)[C@H](C)[C@@H](O[C@@H]2O[C@H](C)C[C@H](N(C)C)[C@H]2O)[C@](C)(O)C[C@@H](C)C(=O)[C@H](C)[C@@H](O)[C@]1(C)O [ERY, erythromycin] | 0.125 µg/mL | 0.38 µg/mL | 0.125 µg/mL | 0.25 µg/mL | 0.19 µg/mL | 0.19 µg/mL | 0.38 µg/mL |  |  | 0.19 µg/mL | 0.19 µg/mL |  |  | two of seven |  | 
CN(C)[C@@H]1C(O)=C(C(N)=O)C(=O)[C@@]2(O)C(O)=C3C(=O)c4c(O)cccc4[C@@](C)(O)[C@H]3C[C@@H]12 [TET, tetracycline] | 0.19 µg/mL | 0.19 µg/mL | 0.25 µg/mL | 0.25 µg/mL | 0.19 µg/mL | 0.25 µg/mL | 0.125 µg/mL |  |  | 0.094 µg/mL | 0.094 µg/mL |  |  | six of seven |  | 
CN(C)c1cc(NC(=O)CNC(C)(C)C)c(O)c2c1C[C@H]1C[C@H]3[C@H](N(C)C)C(O)=C(C(N)=O)C(=O)[C@@]3(O)C(O)=C1C2=O [TGC, tigecycline] | 0.094 µg/mL | 0.125 µg/mL | 0.094 µg/mL | 0.19 µg/mL | 0.094 µg/mL | 0.19 µg/mL | 0.125 µg/mL |  |  | 0.094 µg/mL | 0.094 µg/mL |  |  | two of seven |  | 
